Where “and” joins values, the source holds several entries; their conditions need not be identical. Equal values may be shown once.
Key:
[1] = (§1) Compound was evaluated for the toxicity in mice; type: organism-based; settings: mouse, in vivo
[2] = test system: Mus musculus; test: Compound was evaluated for the percent reduction of carrageenan induced edema in mice at dose of 40 mg/kg; type: functional
[3] = species: Mus musculus; test: (§2) Neurotoxic dose that causes minimal recognizable neurotoxicity in 50% of animals tested; type: functional
In short: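 Mice dosed orally or intraperitoneally; neurotoxicity scored on five end points, including a positional sense test in which a hind leg lowered over a table edge should be quickly lifted back to a normal position. NTD50 is the dose giving minimal recognizable neurotoxicity in 50% of animals tested.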

[4] = species: Mus musculus; test: Dose giving one-half of average maximal [40%] response in carrageenan assay; type: functional
[5] = species: Rattus norvegicus; test: Ulcerogenic dose that produced gastric lesions, ulcers and/or hemorrhage in 50% of the animals tested; type: functional, Stomach
In short: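 Ten male Sprague–Dawley rats (ca. 160 g) were fasted 24 h with water available, then dosed po with compound or vehicle. At 4 h they were killed with CO2, and stomachs were opened along the greater curvature. A nonbiased observer scored ulcers, pitting or hemorrhagic spots. UD50 (lesions in 50% of animals) was determined by Litchfield–Wilcoxon.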

[6] = species: Mus musculus; test: Dose giving one-half of average maximal [40%] response in phenylquinone writhing assay; type: functional
[7] = Lethal dose evaluated in NPP assay; type: toxicity, organism-based; settings: mouse, in vivo
[8] = test system: Mus musculus; test: Compound was evaluated for the percent reduction of carrageenan induced edema in mice at dose of 50 mg/kg; type: functional
[9] = test system: Mus musculus; test: Compound was evaluated for the percent reduction of carrageenan induced edema in mice at dose of 25 mg/kg; type: functional
[10] = test system: Mus musculus; test: Percent analgesia in phenylquinone writhing assay at 10 mg/kg; type: functional
In short: (§3)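 Groups of 10 male mice were dosed orally with compound dissolved or suspended in 0.25% methylcellulose (0.25 mL per mouse). After the designated interval they were challenged ip with 0.25 mL of 0.02% phenylquinone in aqueous ethanol (95:5). Read-out is the percentage of mice protected from writhing.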

[11] = test system: Mus musculus; test: Percent analgesia in phenylquinone writhing assay at 30 mg/kg; type: functional; in short: as §3
[12] = test system: Mus musculus; test: Percent analgesia in phenylquinone writhing assay at 3 mg/kg; type: functional; in short: as §3
[13] = as §2; type: toxicity, organism-based; settings: mouse, in vivo; read-out: NTD50
In short: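 NTD50 in mice is the oral or intraperitoneal dose causing minimal recognizable neurotoxicity in 50% of animals, judged by five end points, including a positional sense test (hind leg lowered over a table edge should be lifted back).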

[14] = test system: Mus musculus; test: Compound was evaluated for the percent reduction of carrageenan induced edema in mice at dose of 1 mg/kg; type: functional
[15] = test system: Mus musculus; test: Compound was evaluated for the percent reduction of carrageenan induced edema in mice at dose of 150 mg/kg; type: functional
[16] = test system: Mus musculus; test: Compound was evaluated for the percent reduction of carrageenan induced edema in mice at dose of 10 mg/kg; type: functional
[17] = test system: Mus musculus; test: Compound was evaluated for the percent reduction of carrageenan induced edema in mice at dose of 30 mg/kg; type: functional
[18] = test system: Mus musculus; test: Compound was evaluated for the percent reduction of carrageenan induced edema in mice at dose of 100 mg/kg; type: functional
[19] = test system: Mus musculus; test: Compound was evaluated for the percent reduction of carrageenan induced edema in mice at dose of 200 mg/kg; type: functional
[20] = test system: Rattus norvegicus; test: Compound was evaluated in the developed adjuvant arthritis assay at a dose of 3 mg/kg for the percent reduction of carrageenan induced edema (LHF) on 22nd day; type: functional
In short: (§4)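 Rats received 0.1 mL heat-killed Mycobacterium tuberculosis suspension (3.5 mg/mL) into the left hind footpad on day 1. On day 20, animals with developed arthritis (all four paws swollen, tail and ears involved) were used. Oral gavage in 0.25% methylcellulose (0.005 mL/g) on days 20 and 22. Hind paw volumes were recorded daily on days 20–23. Mean group volume is expressed as percent change from day 20.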

[21] = test system: Rattus norvegicus; test: Compound was evaluated in the developed adjuvant arthritis assay at a dose of 10 mg/kg for the percent reduction of carrageenan induced edema (LHF) on 23rd day; type: functional; in short: as §4
[22] = test system: Rattus norvegicus; test: Compound was evaluated in the developed adjuvant arthritis assay at a dose of 10 mg/kg for the percent reduction of carrageenan induced edema (LHF) on 21st day; type: functional; in short: as §4
[23] = test system: Rattus norvegicus; test: Compound was evaluated in the developed adjuvant arthritis assay at a dose of 30 mg/kg for the percent reduction of carrageenan induced edema (LHF) on 21st day; type: functional; in short: as §4
[24] = species: Mus musculus; test: as §1; type: organism-based; settings: in vivo
[25] = test system: Rattus norvegicus; test: Compound was evaluated in the developed adjuvant arthritis assay at a dose of 10 mg/kg for the percent reduction of carrageenan induced edema (LHF) on 22nd day; type: functional; in short: as §4
[26] = test system: Rattus norvegicus; test: Compound was evaluated in the developed adjuvant arthritis assay at a dose of 3 mg/kg for the percent reduction of carrageenan induced edema (LHF) on 23rd day; type: functional; in short: as §4
[27] = test system: Rattus norvegicus; test: Compound was evaluated in the developed adjuvant arthritis assay at a dose of 3 mg/kg for the percent reduction of carrageenan induced edema (LHF) on 21st day; type: functional; in short: as §4
[28] = test system: Rattus norvegicus; test: Compound was evaluated in the developed adjuvant arthritis assay at a dose of 30 mg/kg for the percent reduction of carrageenan induced edema (LHF) on 22nd day; type: functional; in short: as §4
[29] = test system: Rattus norvegicus; test: Compound was evaluated in the developed adjuvant arthritis assay at a dose of 30 mg/kg for the percent reduction of carrageenan induced edema (LHF) on 23rd day; type: functional; in short: as §4

## CC1(C)CN2C(c3ccccc3)=CSC2=N1
[1]
  LD50: 60 mg/kg
[2]
  Reduction: 0%

## CCCCC1C(=O)N(c2ccccc2)N(c2ccccc2)C1=O [PHENYLBUTAZONE]
[3]
  NTD50: 690 mg/kg
[4]
  ED50: 50 mg/kg
[5]
  UD50: 75 mg/kg
[6]
  ED50: 64 mg/kg
[7]
  LD50: > 300 mg/kg

## Cc1cc(C)c(NC(=O)C2=C(c3ccccc3)N3CCN=C3S2)c(C)c1
[8]
  Reduction: 23%
[1]
  LD50: 80 mg/kg

## c1ccc(C2=C(c3ccccc3)N3CCN=C3S2)cc1
[1]
  LD50: 40 mg/kg
[9]
  Reduction: 14%

## CC(C)Cc1ccc(C(C)C(=O)O)cc1 (configuration not stated) [IBUPROFEN]
[3]
  NTD50: 470 mg/kg
[5]
  UD50: 60 mg/kg
[10]
  Analgesia: 50%
[11]
  Analgesia: 90%
[7]
  LD50: > 1000 mg/kg
[12]
  Analgesia: 30%

## COc1ccc2cc([C@H](C)C(=O)O)ccc2c1 [NAPROXEN]
[13]
  TD50: 370 mg/kg
[5]
  UD50: 10 mg/kg

## CC1=CSC2=NC3CCCCC3N12 (cis isomer)
[8]
  Reduction: 80%
[14]
  Reduction: 15%
[1]
  LD50: 20 mg/kg
[9]
  Reduction: 57%

## CCOC(=O)Cc1ccc(C2=CSC3=NCCN23)cc1
[1]
  LD50: 180 mg/kg
[15]
  Reduction: 0%

## CC(C)(C)C1=CSC2=NC3CCCCC3N12 (configuration not stated)
[1]
  LD50: 20 mg/kg

## O=S(=O)(C1=C(c2ccccc2)N2CCN=C2S1)c1ccccc1
[16]
  Reduction: 10%
[17]
  Reduction: 6%
[18]
  Reduction: 15%

## CC1=C(C(=O)Nc2cccc(C(F)(F)F)c2)SC2=NCCN21
[19]
  Reduction: 36%
[1]
  LD50: 240 mg/kg

## CCOC(=O)C1=C(C)N2CCN=C2S1
[8]
  Reduction: 2%
[1]
  LD50: 180 mg/kg

## CC1=CSC2=NC3CCCCC3N12 (trans isomer)
[8]
  Reduction: 100%
[20]
  Reduction: 2%
[21]
  Reduction: 19%
[22]
  Reduction: 10%
[23]
  Reduction: 10%
[24]
  LD50: 20 mg/kg
[25]
  Reduction: 18%
[9]
  Reduction: 76%
[26]
  Reduction: 2%
[27]
  Reduction: 0%
[28]
  Reduction: 19%
[29]
  Reduction: 18%

## OC1(C(F)(F)F)CSC2=NC3CCCCC3N21 (configuration not stated)
[19]
  Reduction: 18%

## CC1(C)SC2=NC3CCCCC3N2C1(O)c1ccccc1 (configuration not stated)
[19]; 200 mg/kg
  Reduction: 15% and 30%

Source: ChEMBL document CHEMBL1121836, “Effect of structural change on acute toxicity and antiinflammatory activity in a series of imidazothiazoles and thiazolobenzimidazoles” (J Med Chem, 1981)
